S1P3 antag = S1P3 receptor antagonists, primary screen, cell-based | CHO S1P3 NFAT-BLA reporter, FRET fluorescence, antagonist mode | 0.27% of 170,000 active | inhibition, % at 4.98 µM | Sphingosine 1-phosphate receptor 3 (Homo sapiens), Q99500;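 active = inhibition above the plate cutoff, the mean inhibition of test wells on that plate plus 3 SD, cut at about 28% in these data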;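 note: cells challenged with S1P at its EC80 of 0.8 µM; blue over green emission ratio from cleaved BLA substrate after 4 h stimulation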
Target sequence (Q99500 whole entry, looked up): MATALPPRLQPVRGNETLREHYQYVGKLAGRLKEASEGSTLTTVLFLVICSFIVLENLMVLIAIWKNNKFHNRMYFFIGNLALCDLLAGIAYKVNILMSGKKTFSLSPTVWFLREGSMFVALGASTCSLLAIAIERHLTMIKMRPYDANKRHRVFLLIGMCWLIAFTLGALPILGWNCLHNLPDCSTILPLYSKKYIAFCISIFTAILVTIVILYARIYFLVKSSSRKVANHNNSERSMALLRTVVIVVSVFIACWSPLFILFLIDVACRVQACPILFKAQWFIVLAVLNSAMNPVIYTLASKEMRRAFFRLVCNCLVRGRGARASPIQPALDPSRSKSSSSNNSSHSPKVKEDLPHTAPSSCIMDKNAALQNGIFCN
MDM2 E3 inh = MDM2-luciferase reporter signal enhancers, primary screen, MDM2 E3 ligase inhibitor project, cell-based, luminescence, 1536-well. signal enhancement, % at 5 µM. cell-based MDM2 ubiquitination luciferase reporter, 2 h; 0 = plate control, 100 = twice control, blank-subtracted. 0.11% of 210,000 active. E3 ubiquitin-protein ligase Mdm2 (Homo sapiens), Q00987;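 active = signal enhancement of 30% or more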;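 note: luminescence tracks abundance of the self-degrading MDM2-luciferase fusion protein; higher signal means inhibition of MDM2 E3 ligase activity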
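Buffer or medium: Cells held in DMEM | Assay system: Stable mammalian line carrying autodegrading MDM2–luciferase fusion reporter | Quantity: 2000 cells/well | Times: 4 h settle plus 2 h compound, 37 °C | Doses: One concentration, 5 µM, with 0.2% DMSO | Technique: Luminescence with SteadyLite reagent, 15 min at room temperature | Benchmarks: Plate controls and plate blanks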
S1P4 ag = S1P4 receptor agonists, primary screen, cell-based | S1P4-expressing cell line, agonist reporter assay | activation, % at 4.98 µM | 0.35% of 220,000 active | AID 1509, 2009; in the data active = activation above about 11%
L major viab = Leishmania major promastigote growth inhibition, primary screen; Leishmania major promastigotes, resazurin fluorescence viability; inhibition, % at 10 µM; 9% of 200,000 active; AID 1063, 2008; in the data active = inhibition above about 50%;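 note: promastigotes grown with compound for 44 hours at 28 °C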
S1P4 antagonist = S1P4 receptor antagonists, primary screen, cell-based. Sphingosine 1-phosphate receptor 4 (Homo sapiens), O95977. S1P4-expressing cells, antagonist mode, reporter read-out. inhibition, % at 4.98 µM. 0.26% of 220,000 active; in the data active = inhibition above about 29%
Each line names hits and unclear results; the compound was inactive in the other large screens. This is one part of a sample in which hits are shown more often than they occur.

Cc1cc(C)c2c(N)c(C(=O)c3cccc(Cl)c3)sc2n1	L major viab 100.2
O=C(Nc1ccc([N+](=O)[O-])cc1)Nc1ccc(OC(F)F)c(Cl)c1	L major viab 99
O=C(Cc1c[nH]c2ccccc12)NCc1ccc(Cl)cc1Cl	none
C=CCn1c(C)cc(C(=O)CSc2nc3ccccc3[nH]2)c1C	L major viab 69.9 (no result: S1P3 antag)
Cc1nnc(SCc2ccc(F)cc2)n1NC/C=C/c1ccccc1	none (no result: S1P3 antag)
Clc1ccc(N/N=C/c2cccnc2)cc1	L major viab 62
COc1ccc(C(=O)Cn2nc(CNc3ccc(Br)cc3)[n+]3c2CCCCC3)cc1	none
Cc1ccc(C(=O)N/C(=C\c2cccs2)C(=O)NCC2CCCO2)cc1C (stereo unspecified)	none
O=C(Oc1cccc2cccnc12)c1ccco1	L major viab 99 (no result: S1P3 antag, MDM2 E3 inh)
CC(CNc1ccccc1O)C(=O)O (stereo unspecified)	none
COc1ccc(C(=O)Oc2cccc(/C=N/NC(N)=S)c2)cc1	none
COc1ccc(NC(=O)C(Sc2nnc(-c3ccncc3)n2-c2ccccc2C)c2ccccc2)cc1Cl (stereo unspecified)	L major viab 99
COC(=O)c1ccc(CN2CCN(CC=C(C)C)C(CCO)C2)cc1 (stereo unspecified)	L major viab 73.0
O=C1c2cccc3cccc(c23)C(=O)N1CC1CCCO1 (stereo unspecified)	none
CNc1ccc(Br)cc(C(=O)/C=C/c2ccc3c(c2)OCO3)c1=O	L major viab 72 (no result: S1P3 antag)
O=C(NCCC1=CCCCC1)C(=O)NCC1OCCCN1S(=O)(=O)c1ccc(F)cc1 (stereo unspecified)	L major viab 96
Cc1ccc(C(=O)N/N=C2/NC(=O)CC(C(=O)Nc3ccccc3)S2)cc1 (stereo unspecified)	none
COc1ccc(C2=Nn3c(nnc3-c3ccccc3OC)SC2)cc1OC	S1P3 antag 54
CCc1c(C)nc2cc(-c3ccc(OC)c(OC)c3)nn2c1NCC1CC1	L major viab 101 (no result: S1P3 antag)
O=C(O)c1ccc(NCCC2=CCCCC2)c([N+](=O)[O-])c1	none
O=c1n(Cc2ccccc2Cl)c2sc3c(c2c2ncnn12)CCCC3	none (no result: MDM2 E3 inh, S1P4 ag, L major viab, S1P4 antagonist)
CC1=NN(c2ccc([N+](=O)[O-])cc2)C(=O)/C1=C\N(C)C	none
Cc1ccc(OCC(=O)N2CCN(c3nnc(-c4ccccc4)c4ccccc34)CC2)cc1	L major viab 89 (no result: S1P3 antag)
Cn1c(=O)n(C)c2cc(/C=N/NC(N)=S)ccc21	none
COc1cc(OC)c2c(O)c3c(c(-c4c5c(c(O)c6c(OC)cc(OC)cc46)CO[C@@H](C)[C@H]5O)c2c1)[C@H](O)[C@H](C)OC3	none
c1ccc(C(c2ccccc2)c2noc(CN3CCC(c4ccncc4)CC3)n2)cc1	L major viab 90
Cc1ccc(S(=O)(=O)N2CCN(C3CC(=O)N(Cc4ccccc4)C3=O)CC2)cc1C (stereo unspecified)	L major viab 93
CCOC(=O)C1=C(C)NC(=S)N(C=O)C1c1ccccc1 (stereo unspecified)	none
Cc1cc(Cl)n2nc(C)c(-c3ccc(Cl)cc3)c2n1	none
CN1CCN(c2ccc(CNS(=O)(=O)c3ccc(Cl)cc3)cc2)CC1	none (no result: L major viab)
CC1(C)CC(CCNS(=O)(=O)c2ccccc2)(c2ccccc2)CCO1 (stereo unspecified)	L major viab 100
N=C1C(c2nc3ccccc3c(=O)[nH]2)=C(O)CN1CCO	none (no result: S1P3 antag)
CCN(CCNC(=O)C1CCN(Cc2nc(-c3ccc(Cl)cc3)oc2C)CC1)c1ccccc1	none
COc1ccc(-c2nc(N)nc(C)c2Oc2ccccc2Br)c(O)c1	none
COc1ccccc1/C=C/C(=O)Nc1cccc(C(C)=O)c1	none
O=C1CC(N2CCN(Cc3ccc(Cl)cc3)CC2)C(=O)N1CCc1ccccc1 (stereo unspecified)	none (no result: L major viab)
O=C(NCc1ccc(F)cc1)c1ccc(N2CCc3ccccc32)c([N+](=O)[O-])c1	L major viab 92
FC(F)(F)c1ccccc1C1C2=C(Nc3ncnn31)c1ccccc1CCC2 (stereo unspecified)	L major viab 96 (no result: S1P3 antag)
Cc1ccc(NC(=S)NCc2ccco2)c(C)c1	none (no result: L major viab)
O=C1CC(/C=C/c2ccco2)=Nc2ccccc2N1	none
CN(C)c1ccc(/C=N/N2C(=S)SC(C)(C)C2N(O)C(=O)Nc2ccc([N+](=O)[O-])cc2)cc1 (stereo unspecified)	none (no result: S1P3 antag)
N#Cc1ccc(OCC(=O)N/N=C(\CCC(=O)O)c2cccs2)cc1	none
Cc1ccc(-c2csc(NC(=O)CSc3nc4ccccc4o3)n2)cc1	L major viab 81
CCN1CCN(c2ncnc3c2oc2nc(C(C)C)c4c(c23)CCC4)CC1	none (no result: MDM2 E3 inh, S1P4 ag, L major viab, S1P4 antagonist)
N/C(Cc1cccc2ccccc12)=N\OC(=O)c1cccs1	L major viab 58
CC(C)c1nc(SCC(=O)c2ccccc2)c2c(=O)n(C)c(=O)n(C)c2n1	none (no result: S1P3 antag)
COc1ccc(NC(=S)N2CCN(CCN3C(=O)c4cccc5cccc(c45)C3=O)CC2)cc1	none
COc1nc(-c2ccccc2)ncc1S(=O)(=O)c1ccccc1	none
CCN(CC)c1ccc(NC(=O)CCNC(=O)c2ccco2)cc1	L major viab 90
Cc1cc(S(=O)(=O)Nc2ccc3ccccc3c2)c(C)s1	none (no result: S1P3 antag)
CCc1ccccc1NC(=O)NC1CCCCC1	none (no result: S1P3 antag)
COc1cc(CNCc2ccccn2)ccc1OCc1ccccc1Cl	L major viab 94
CCN1C(=O)/C(=C\c2ccncc2)SC1=Nc1ccc(C)c(C)c1	L major viab 52
COc1cccc(C(c2nnnn2Cc2ccco2)N2CCN(c3cccc(C)c3C)CC2)c1OC (stereo unspecified)	L major viab 58
COc1cc(C(=O)Oc2ccccc2/C=N/NC(=O)c2ccc(C)c(Cl)c2)cc(OC)c1OC	none
Cc1csc(NC(=O)CSc2nnc(-c3ccccn3)n2-c2ccc(C)c(C)c2)n1	L major viab 68
O=C(COc1ccccc1)c1cn(CC(=O)N2CCCC2)c2ccccc12	none
Cc1cc(S(=O)(=O)Nc2cc(C)c(O)c(C)c2)c(C)s1	L major viab 100 (no result: S1P3 antag)
C=C(C)c1cccc(C(C)(C)NC(=O)N2CCN(C/C=C/c3ccccc3)CC2)c1	none (no result: S1P3 antag)
CCOC(=O)c1sc(Nc2nc(C)cc(OC)n2)nc1C	L major viab 56
COCCNC(=O)c1ccccc1NC(=O)c1ccccc1N(C)S(=O)(=O)c1ccccc1	none (no result: S1P3 antag)
OC(COC(c1ccc(Cl)cc1)c1ccc(Cl)cc1)CN1CCCC1 (stereo unspecified)	L major viab 100 (no result: S1P3 antag)
